{
  "source": "paper PMC3529859",
  "about": "(Leukemia, 2012)",
  "format_in_all_cases": "cell-based, human",
  "key": {"[1]": {"tested_on": "KIT D816V+ primary bone marrow mast cells", "conditions": "1 µM (1000 nM); 7 d; SCF 100 ng/ml; KIT D816V-positive patients n=5", "summary_of_the_method": "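Bone marrow mononuclear cells from patients with systemic mastocytosis (WHO criteria, IRB-approved protocol, informed consent), with KIT D816V status determined by PCR/RFLP. Cells were incubated with test compound at 0, 100 or 1000 nM in 0.1% DMSO for 7 d with SCF (100 ng/ml), then mast cell viability was assessed.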"}, "[2]": {"tested_on": "SCF-enhanced degranulation of primary HuMCs", "assay": "SCF-enhanced degranulation of HuMCs", "conditions": "Ag 0.1 ng/ml + SCF 10 ng/ml; up to 1000 nM"}, "[3]": {"tested_on": "FcεRI-mediated degranulation of primary HuMCs", "assay": "FcεRI-mediated degranulation of HuMCs", "conditions": "Ag 1 ng/ml; inhibition observed only at 1000 nM"}},
  "data": [
    {"compound": "CO[C@@H]1[C@H](N(C)C(=O)c2ccccc2)C[C@H]2O[C@]1(C)n1c3ccccc3c3c4c(c5c6ccccc6n2c5c31)C(=O)NC4", "note": "[PKC 412]", "values": [
      {"measurement": "reduction in the viability of mast cells", "setting": "[1]", "result": 88, "unit": "%"}
    ]},
    {"compound": "Cc1ccc(NC(=O)c2ccc(CN3CCN(C)CC3)cc2)cc1Nc1nccc(-c2cccnc2)n1", "note": "[imatinib]", "values": [
      {"measurement": "effect on SCF-enhanced degranulation", "setting": "[2]", "result": "inhibited SCF-enhanced degranulation at the highest concentration"},
      {"measurement": "effect on FcεRI mediated mast cell degranulation", "setting": "[3]", "result": "minimal effects"}
    ]}
  ]
}
